# Assay results published in ChEMBL document CHEMBL1144780, “Synthesis and SAR of new pyrrolo[2,1-f][1,2,4]triazines as potent p38 alpha MAP kinase inhibitors” (Bioorg Med Chem Lett, 2008).
# Assays:
# [1] = tested on: Mus musculus; test: Inhibition of LPS-induced TNFalpha production in BALB/c mouse at 10 mg/kg, po relative to control; format: functional
# In short: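 Female BALB/c mice, 6–8 weeks old, n = 8 per group, given 10 mg/kg by oral gavage in PEG 300; vehicle controls received PEG300 alone. LPS (E. coli O111:B4, 50 µg/kg) given ip 30 min after dosing. Blood taken 90 min after LPS and serum TNF-α measured by ELISA. Inhibition relative to vehicle, means SD, ANOVA.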
# [2] = biological target: Mitogen-activated protein kinase 14 (Homo sapiens, UniProt Q16539); test: Inhibition of p38alpha
# Chain of Mitogen-activated protein kinase 14 (Q16539 whole entry): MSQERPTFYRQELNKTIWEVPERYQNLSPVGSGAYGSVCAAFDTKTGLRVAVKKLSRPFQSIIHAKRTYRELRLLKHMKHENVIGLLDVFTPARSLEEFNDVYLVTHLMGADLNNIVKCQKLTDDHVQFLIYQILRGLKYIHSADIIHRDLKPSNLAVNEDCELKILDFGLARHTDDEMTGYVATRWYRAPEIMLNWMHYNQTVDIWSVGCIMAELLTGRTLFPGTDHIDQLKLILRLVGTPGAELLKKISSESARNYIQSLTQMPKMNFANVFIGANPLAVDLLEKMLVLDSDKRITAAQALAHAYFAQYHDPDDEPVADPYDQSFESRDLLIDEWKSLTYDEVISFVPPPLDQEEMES
# [3] = tested on: PBMC; test: Inhibition of LPS-stimulated TNFalpha production in human PBMCs; format: functional, cell-based
# In short: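 PBMCs from heparinized healthy-volunteer blood isolated by Ficoll-Hypaque and resuspended at 5 × 10⁶/mL in RPMI with 10% FBS. Cells preincubated with compound for 5 min at rt, then stimulated with LPS (200 ng/mL stock) for 6 h at 37 °C. TNF-α in medium measured by ELISA. IC50 derived by linear regression.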
Compound,inhibition in vivo at 10 mg/kg [1],Ki [2],IC50 [3],IC50 [2]
CCNC(=O)c1cn2ncnc(Nc3cc(NC(=O)c4cccc(N5CCOCC5)c4)ccc3C)c2c1C,84%,0.98 nM,45 nM,–
CCCNC(=O)c1cn2ncnc(Nc3cc(NC(=O)c4cc(F)cc(N5CCOCC5)c4)ccc3C)c2c1C,–,–,4 nM,5 nM
CCNC(=O)c1cn2ncnc(Nc3cc(NC(=O)c4cccc(N5CCCC5=O)c4)ccc3C)c2c1C,–,–,633 nM,16 nM
Cc1ccc(NC(=O)c2cc(F)cc(N3CCOCC3)c2)cc1Nc1ncnn2cc(C(=O)N(C)C)c(C)c12,–,–,212 nM,63 nM
CCNC(=O)c1cn2ncnc(Nc3cc(NC(=O)c4cccc(-n5cccn5)c4)ccc3C)c2c1C,–,–,–,123 nM
Cc1ccc(NC(=O)c2cc(F)cc(N3CCOCC3)c2)cc1Nc1ncnn2cc(C(=O)NC(C)C)c(C)c12,–,–,6 nM,5 nM
Cc1cccc(C(=O)Nc2ccc(C)c(Nc3ncnn4cc(C(=O)N[C@@H](C)c5ccccc5)c(C)c34)c2)c1,–,–,259 nM,94 nM
CCOC(=O)c1cn2ncnc(Nc3cc(NC(=O)c4cc(F)cc(N5CCOCC5)c4)ccc3C)c2c1C,–,–,4 nM,2 nM
Cc1ccc(NC(=O)c2cc(F)cc(N3CCOCC3)c2)cc1Nc1ncnn2cc(C(=O)NCCN(C)C)c(C)c12,–,–,18 nM,10 nM
Cc1ccc(NC(=O)c2cc(F)cc(N3CCOCC3)c2)cc1Nc1ncnn2cc(C(=O)O)c(C)c12,–,–,> 1000 nM,1 nM
Cc1ccc(NC(=O)c2cc(F)cc(N3CCOCC3)c2)cc1Nc1ncnn2cc(C(=O)N[C@H](C)c3ccccc3)c(C)c12,–,–,48 nM,23 nM
CCNC(=O)c1cn2ncnc(Nc3cc(NC(=O)c4cc(F)cc(N5CCOCC5)c4)ccc3C)c2c1C,–,0.42 nM,2 nM,–
COC[C@H](C)NC(=O)c1cn2ncnc(Nc3cc(NC(=O)c4ccc(C#N)cc4)ccc3C)c2c1C,–,–,65 nM,–
Cc1ccc(NC(=O)c2cc(F)cc(N3CCOCC3)c2)cc1Nc1ncnn2ccc(C)c12,–,–,98 nM,27 nM
Cc1ccc(NC(=O)c2ccc(C#N)cc2)cc1Nc1ncnn2cc(C(=O)N[C@@H](C)c3ccccc3)c(C)c12,–,3.4 nM,11 nM,–
CCNC(=O)c1cn2ncnc(Nc3cc(NC(=O)c4cccc(-n5ccnc5)c4)ccc3C)c2c1C,–,–,126 nM,7 nM
COC[C@H](C)NC(=O)c1cn2ncnc(Nc3cc(NC(=O)c4cc(F)cc(N5CCOCC5)c4)ccc3C)c2c1C (stereo in doubt; 16),–,–,–,2 nM

Compound,inhibition in vivo at 10 mg/kg [1],Ki [2],IC50 [3],IC50 [2]
CCNC(=O)c1cn2ncnc(Nc3cc(NC(=O)c4cccc(N5CCN(C)CC5)c4)ccc3C)c2c1C,–,–,–,924 nM
Cc1ccc(NC(=O)c2ccccc2)cc1Nc1ncnn2cc(C(=O)N[C@@H](C)c3ccccc3)c(C)c12,–,–,52 nM,19 nM
COC[C@H](C)NC(=O)c1cn2ncnc(Nc3cc(NC(=O)c4cccc(N5CCOCC5)c4)ccc3C)c2c1C,–,–,29 nM,12 nM
COC[C@H](C)NC(=O)c1cn2ncnc(Nc3cc(NC(=O)c4cc(F)cc(N5CCOCC5)c4)ccc3C)c2c1C (stereo in doubt; 39),–,–,7 nM,2 nM
Cc1ccc(C(=O)Nc2ccc(C)c(Nc3ncnn4cc(C(=O)N[C@@H](C)c5ccccc5)c(C)c34)c2)cc1,–,–,313 nM,13 nM
Cc1ccc(NC(=O)c2ccnc(N3CCOCC3)c2)cc1Nc1ncnn2cc(C(=O)N[C@@H](C)c3ccccc3)c(C)c12,89%,–,43 nM,–
Cc1ccc(NC(=O)c2cccc(N3CCOCC3)c2)cc1Nc1ncnn2cc(C(=O)N[C@@H](C)c3ccccc3)c(C)c12,87%,–,29 nM,–
Cc1ccc(NC(=O)c2ccncc2)cc1Nc1ncnn2cc(C(=O)N[C@@H](C)c3ccccc3)c(C)c12,–,–,117 nM,14 nM
CCNC(=O)c1cn2ncnc(Nc3cc(NC(=O)c4ccc(C#N)cc4)ccc3C)c2c1C,–,–,46 nM,23 nM
Cc1ccc(NC(=O)c2cccc(C(F)(F)F)c2)cc1Nc1ncnn2cc(C(=O)N[C@@H](C)c3ccccc3)c(C)c12,–,–,72 nM,32 nM
Cc1ccc(NC(=O)c2cc(F)cc(N3CCOCC3)c2)cc1Nc1ncnn2cc(C(=O)N[C@@H](C)c3ccccc3)c(C)c12,–,0.54 nM,2 nM,–
CNC(=O)c1cn2ncnc(Nc3cc(NC(=O)c4cc(F)cc(N5CCOCC5)c4)ccc3C)c2c1C,–,–,14 nM,4 nM
Cc1ccc(NC(=O)c2cc(F)cc(N3CCOCC3)c2)cc1Nc1ncnn2cc(C(N)=O)c(C)c12,–,–,19 nM,3 nM
Cc1ccc(NC(=O)c2c(Cl)cccc2Cl)cc1Nc1ncnn2cc(C(=O)N[C@@H](C)c3ccccc3)c(C)c12,–,–,–,> 1000 nM
Cc1ccc(NC(=O)c2cc(C(F)(F)F)cc(C(F)(F)F)c2)cc1Nc1ncnn2cc(C(=O)N[C@@H](C)c3ccccc3)c(C)c12,–,–,–,> 1000 nM
CCNC(=O)c1cn2ncnc(Nc3cc(NC(=O)c4ccnc(N5CCOCC5)c4)ccc3C)c2c1C,–,–,287 nM,2 nM
